Source: PubChem BioAssay
Only some compounds are listed: those with a hit (about 2.7% of all), similar ones and a draw of the others.
PAFAH1B2 FP inh: inhibitors of human PAFAH1B2. recombinant PAFAH1B2, FP-rhodamine activity probe, fluorescence polarization. 340,000 tested, 1.2% active. inhibition, % at 3.39 µM. P68402;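 active = inhibition above the mean of all tested compounds plus 3 SD, cut at about 24% in these data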;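 also: 0% = enzyme with DMSO and 100% = wells lacking PAFAH1B2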
PAFAH1B3 inh: inhibitors of human PAFAH1B3 | Q15102 | recombinant PAFAH1B3, FP-rhodamine probe, fluorescence polarization | inhibition, % at 3.39 µM | 340,000 tested, 0.28% active | AID 492972;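 active = inhibition above the screen-wide average of all tested compounds plus 3 SD, cut at about 25% in these data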;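 also: 0% = enzyme with DMSO only and 100% = wells lacking PAFAH1B3 protein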
Target sequence (Q15102 whole entry, looked up): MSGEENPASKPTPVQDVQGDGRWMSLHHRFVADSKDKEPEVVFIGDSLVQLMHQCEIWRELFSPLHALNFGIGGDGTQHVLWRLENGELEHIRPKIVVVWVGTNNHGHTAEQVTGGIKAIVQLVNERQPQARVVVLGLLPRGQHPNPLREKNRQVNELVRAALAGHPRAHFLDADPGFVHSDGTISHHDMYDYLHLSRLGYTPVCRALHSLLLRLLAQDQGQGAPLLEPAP
pPAFAH inh: inhibitors of human plasma PAF acetylhydrolase (pPAFAH) | inhibition, % at 3.39 µM | 330,000 tested, 1.5% active | recombinant pPAFAH, FP-rhodamine probe fluorescence polarization;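 active = inhibition above the mean inhibition across the screen plus 3 SD, cut at about 25% in these data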;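 also: inhibitors block binding of the rhodamine activity-based probe so polarization drops; 0% = enzyme with DMSO and 100% = wells lacking pPAFAH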
RBBP9 inhibitor: blocks human serine hydrolase RBBP9; O75884; recombinant RBBP9, FP-Rh probe fluorescence polarization; inhibition, % at 7.94 µM; 220,000 tested, 0.2% active; AID 1515;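 active = inhibition above the campaign mean of all tested compounds plus 3 SD, cut at about 14% in these data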;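 also: plate controls were DMSO wells with RBBP9 for no effect and wells lacking RBBP9 protein for full effect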
Target sequence (O75884 whole entry, looked up): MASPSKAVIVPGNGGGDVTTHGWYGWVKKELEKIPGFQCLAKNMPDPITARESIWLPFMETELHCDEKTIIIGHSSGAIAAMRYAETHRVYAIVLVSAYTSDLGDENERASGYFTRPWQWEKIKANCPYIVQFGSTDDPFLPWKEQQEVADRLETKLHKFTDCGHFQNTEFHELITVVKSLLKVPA
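system = RBBP9 protein | input = RBBP9 at 2.5 µM in dispensed solution, before mixing | measured by = fluorescence polarization (mP), excitation 525 nm, emission 598 nm | incubation = enzyme-compound preincubation 30 min, then probe labeling 45 min, 25 °C | buffer or medium = Tris-NaCl-Pluronic buffer, pH 8.0 | compound = single dose 7.94 µM | also added = FP-Rh probe, 375 nM dispensing solution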
PAFAH2 inh: PAFAH2 (human) inhibition. 340,000 tested, 0.99% active. AID 492956. Q99487. recombinant PAFAH2, FP-rhodamine activity probe, fluorescence polarization. inhibition, % at 3.39 µM;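 active = inhibition above the mean over all tested compounds plus 3 SD, cut at about 30% in these data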;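 also: inhibitors block probe labeling of enzyme so polarization drops; 0% = enzyme with DMSO and 100% = wells lacking PAFAH2 protein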
* hit, by the source's call; nt = no result shown.

SMILES	PAFAH1B2 FP inh	PAFAH1B3 inh	pPAFAH inh	RBBP9 inhibitor	PAFAH2 inh
Cn1cccc1C(=O)OCC(=O)Nc1cc(C(C)(C)C)nn1-c1ccccc1	0	-1	29*	-2	0
Cc1ccc(S(=O)(=O)C2(C(=O)NC3CCCCC3)CC2)cc1	2	7	5	nt	2
COc1ccc(CCN2CC(C(=O)NCCc3ccc(C)cc3)CC2=O)cc1OC (stereo unspecified)	5	-2	29*	-9	-10
N#C/C(=C/c1cc(Cl)c(O)c(Cl)c1)C(=O)N1CCCCC1	7	4	6	nt	9
Cc1oc2c(O)c(O)ccc2c(=O)c1-c1ccccc1	9	7	19	nt	11
O=C(CSc1n[nH]c(=O)[nH]c1=O)c1ccc(Cl)cc1Cl	30*	7	0	-1	2
CC1COCC(C)N1C1=C(Cl)C(=O)c2ccccc2C1=O (stereo unspecified)	35*	44*	nt	nt	43*
Cc1ccccc1CS(=O)(=O)Cc1ccc(C(=O)NCc2ccco2)o1	2	1	25*	-6	-3
O=C(NCc1ccccn1)c1ccc(OC2CCN(Cc3ccc(F)cc3F)CC2)cc1	6	3	7	nt	10
COc1ccc(NC(=O)COC(=O)c2ccc(-n3nc(C)cc3C)cc2)cc1OC	2	13	27*	nt	7
O=C(COC(=O)Cc1ccc(Cl)cc1)NC1CCCC1	9	1	26*	nt	12
CCn1nc(NS(=O)(=O)c2ccc([N+](=O)[O-])cc2)c2cc3cccc(C)c3nc21	7	8	28*	nt	14
CCOC(=O)C1CCN(C(=O)COC(=O)CSc2ccccc2C)CC1	0	11	3	nt	4
COc1ccccc1C1CC(=O)Oc2cc(OC)c(OC)c(OC)c21 (stereo unspecified)	2	9	11	nt	-1
Cc1noc(NS(=O)(=O)c2ccc(NC(=O)CC34CC5CC(CC(Br)(C5)C3)C4)cc2)c1C	33*	5	-5	2	10
CC(C)(C)OC(=O)NCCCCC1=CC2=CC(=O)C(C)(OC(=O)c3cnc4ccccc4n3)C(=O)C2=CO1 (stereo unspecified)	nt	nt	42*	nt	nt
CC(Sc1nnc(N)s1)C(=O)Nc1ccc2c(c1)OCCO2 (stereo unspecified)	-4	3	3	nt	-2
Cc1ccc(SCC(=O)O/N=C(\N)c2cccc([N+](=O)[O-])c2)cc1	36*	3	13	-6	2
CC(C)[C@H](NC(=O)N1CCn2c1nc1ccccc12)C(=O)N[C@@H](Cc1ccccc1)C(=O)O	7	1	0	nt	1
COc1cc(/C=N/NC(=O)/C(=C\c2ccc([N+](=O)[O-])cc2)NC(=O)c2ccccc2)cc(OC)c1O	1	17	13	-3	3
CCCc1cc(=O)oc2cc(C)cc(OCC(=O)NC(Cc3ccc(Cl)cc3)C(=O)O)c12 (stereo unspecified)	27*	3	6	nt	-7
Oc1ccc(C2Nc3cccc4cccc(c34)N2)c(O)c1	17	36*	2	-2	-5
CSc1ncccc1C(=O)OCC(=O)NC1CCS(=O)(=O)C1 (stereo unspecified)	0	-3	-4	2	6
CCN(CC)c1ccc(/C=N/NC(=O)c2cccc(S(=O)(=O)Nc3ccccc3OC)c2)cc1	10	7	13	-10	-2
CCNC(=S)N1CCN(S(=O)(=O)c2cccc(C(F)(F)F)c2)CC1	7	7	2	-6	-1
SMILES	PAFAH1B2 FP inh	PAFAH1B3 inh	pPAFAH inh	RBBP9 inhibitor	PAFAH2 inh
COc1ccc(C(=O)N2CCOC2CNC(=O)C(=O)NCCc2ccccc2OC)cc1 (stereo unspecified)	-5	-4	1	nt	4
COc1ccc(NS(=O)(=O)c2cccc(C(=O)NNC(=O)c3ccccc3O)c2)cc1	1	9	15	nt	4
CC(=O)c1cc(CN2CCN(CCc3ccccc3)C(CCO)C2)cs1 (stereo unspecified)	1	7	1	-2	0
N#CCCN(C(=O)COC(=O)Cc1ccc(Br)cc1)c1ccccc1	27*	12	15	0	2
COc1ccc(OC)c(/C=C/C(=O)Oc2ccc(C(C)=O)cc2)c1	0	2	6	nt	18
COC(=O)C1=CN(Cc2ccc(OC)cc2)C=C(C(=O)OC)C1c1cc(OC)c(OC)c(OC)c1	15	3	0	nt	3
COC(=O)C1=C(C)N(CCCC(=O)O)C(=O)NC1c1cc2c(cc1[N+](=O)[O-])OCO2 (stereo unspecified)	6	8	30*	-1	12
